Measurements gathered from unrelated publications.
CDK16: Cyclin-dependent kinase 16 (CDK16, Homo sapiens, UniProt Q00536)
CDK16 with cyclin Y: Cyclin-dependent kinase 16, with cyclin Y (CDK16, Homo sapiens, UniProt Q00536)

| Compound | target | effect on | mode | technique | concentration | quantity | result |
| --- | --- | --- | --- | --- | --- | --- | --- |
| C=CC(=O)N1CCC[C@@H](n2nc(-c3ccc(Oc4ccccc4)cc3)c3c(N)ncnc32)C1 | CDK16 | enzyme activity | inhibitor | – | 1 µM | inhibition | 10% |
| COc1ccc2oc(-c3ccc4nc(N)oc4c3)c/c(=N\c3ccccc3NC(=O)CCN)c2c1 | CDK16 with cyclin Y | binding | – | – | 1 µM | remaining binding | 107% |
| CC(C)S(=O)(=O)c1ccc2nccc(Nc3ccc4sc(C5CCCC5)nc4c3)c2c1 | CDK16 with cyclin Y | enzyme activity | inhibitor | – | 1 µM | activity vs control | 106% |
| Cc1cc(O)c(-c2ccc([C@@H](C)CN(C)C)cc2)c2c1[nH]c(=O)c1sccc12 | CDK16 | enzyme activity | inhibitor | – | 0.1 µM | inhibition | -12.9% |
| CO[C@@H]1[C@H](N(C)C(=O)c2ccccc2)C[C@H]2O[C@]1(C)n1c3ccccc3c3c4c(c5c6ccccc6n2c5c31)C(=O)NC4 | CDK16 | enzyme activity | inhibitor | – | 1 µM | inhibition | 5% |
| Cc1ccc(NC(=O)c2ccnc(C(F)(F)F)c2)cc1-c1cc(OCCO)nc(N2CCOCC2)c1 | CDK16 | binding | – | – | 1 µM | remaining binding | 100% |
| N#Cc1ccc(NC(=O)Nc2ccccc2)cc1 | CDK16 | cell-free assay | – | competition with immobilised ligand | 25 µM | remaining binding | 68% |
| COc1ccc2[nH]c3c4[nH]c5ccc(OC)cc5c4c4c(c3c2c1)C(=O)NC4=O | CDK16 | binding | – | – | 1 µM | remaining binding | 99% |
| CCCCC(=O)Nc1ccc(-c2ccc3ncn(CCC)c(=O)c3c2)cn1 | CDK16 | binding | – | competition with immobilised ligand | 0.5 µM | remaining binding | 90% |
